Inhibition data for 19 substances are collected here from ChEMBL document CHEMBL1140626, “Quantitative structure-activity relationship of peptides binding to the class II major histocompatibility complex molecule Aq associated with autoimmune arthritis” (J Med Chem, 2007).

Holding throughout (type): cell-based
The nature of assay [1]: Displacement of biotinylated CLIP peptide from H-2Aq expressed in M12Q 14-7 cells at 250 uM. The method, boiled down:
(§1)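 Competition binding on M12Q 14-7 cells transfected with H-2Aq. Test peptide (seven levels, 750 to 1 µM) co-incubated 2.5 h at 37 °C with biotinylated CLIP at 5 µM. After washing, cells were stained with streptavidin-PE and read by flow cytometry. % inhibition was taken from gated mean fluorescence against the no-inhibitor control, after subtracting the no-CLIP background. Duplicates, repeated once; duplicate averages were used.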

The nature of assay [2]: Displacement of biotinylated CLIP peptide from H-2Aq expressed in M12Q 14-7 cells at 83 uM. The method, boiled down:
as §1

A short description of assay [3]: Displacement of biotinylated CLIP peptide from H-2Aq expressed in M12Q 14-7 cells at 28 uM. The gist of the method:
as §1

As to Ac-ITMFKVVYK-NH2, the inhibition in assay [1] was 59%; in assay [2] it was 50%; in assay [3], 35%.

Consider Ac-ITTFKSSSK-NH2, for which the figures for the inhibition in assay [1], in assay [2] and in assay [3] were 20%, 6% and 6%, respectively.

In the case of Ac-ISAFKTNRK-NH2, the inhibition in assay [1] is 84%; in assay [2], 61%; in assay [3] it was 42%.

Ac-IMMFKTDVK-NH2: the figures for the inhibition in assay [1], in assay [2] and in assay [3] were 16%, 24% and 10%, respectively.

With Ac-IAMFKMRSK-NH2, the inhibition in assay [1] stood at 78%; in assay [2], 63%; in assay [3], 40%.

As for Ac-IMSFKTRDK-NH2, the inhibition turned out to be 54% in assay [1], 27% in assay [2] and 15% in assay [3].

Ac-ISTFKARVK-NH2: the inhibition in assay [1] came to 74%; in assay [2], 58%; in assay [3], 39%.

In the case of Ac-IMMFKMSDK-NH2, the values for the inhibition in assay [1], in assay [2] and in assay [3] were 30%, 17% and 4%, respectively.

Ac-IMTFKAVYK-NH2: the values for the inhibition in assay [1], in assay [2] and in assay [3] were 72%, 59% and 47%, respectively.

Ac-IVSFKAYRK-NH2: the inhibition in assay [1] is 51%; in assay [2], 61%; in assay [3], 49%.

With Ac-IMTFKMYVK-NH2, the results for the inhibition in assay [1], in assay [2] and in assay [3] were 48%, 40% and 13%, respectively.

With Ac-IMMFKVRRK-NH2, the inhibition in assay [1] was 74%; in assay [2] it was 52%; in assay [3] it was 36%.

For Ac-IAVFKMVRK-NH2, the inhibition in assay [1] turned out to be 70%; in assay [2], 59%; in assay [3] it was 42%.

With Ac-IAMFKSVNK-NH2, the figures for the inhibition in assay [1], in assay [2] and in assay [3] were 50%, 32% and 19%, respectively.

Regarding Ac-ITSFKMRYK-NH2, the inhibition in assay [1] worked out at 80%; in assay [2], 69%; in assay [3], 50%.

For the substance Ac-IAAFKADSK-NH2, the results for the inhibition in assay [1], in assay [2] and in assay [3] were 53%, 36% and 31%, respectively.

Ac-IVAFKTVVK-NH2: the inhibition in assay [1] is 41%; in assay [2] it was 27%; in assay [3], 22%.

As for Ac-IATFKTYYK-NH2, the figures for the inhibition in assay [1], in assay [2] and in assay [3] were 70%, 58% and 38%, respectively.

On to Ac-ITMFKMDRK-NH2, for which the inhibition in assay [1] was 62%; in assay [2] it was 46%; in assay [3] it was 26%.
